Measured values of several laboratories.
Compare with care: the assays were run in different laboratories.
Target: LIM domain kinase 1 (LIMK1, Homo sapiens, UniProt P53667)

Compound | effect on | action | method | concentration | quantity | result
CN1CCN(C(=O)c2ccc(NC(=O)Nc3ccc(N(C)c4ccnc(Nc5ccc(CS(C)(=O)=O)cc5)n4)cc3)cc2)CC1 | binding | – | competition with immobilised ligand | 1 µM | remaining binding | 61%
CCCCC(=O)Nc1ccc(-c2ccc3ncn(CCC)c(=O)c3c2)cn1 | binding | – | competition with immobilised ligand | 0.5 µM | remaining binding | 96%
C[C@H]1CC[C@H](n2c3cnccc3c3cnc(Nc4ccc5c(n4)CCN(C(=O)CO)C5)nc32)CC1 | binding | – | competition with immobilised ligand | 1 µM | remaining binding | 98%
C#Cc1cc(-c2cc(Nc3nc(N[C@@H](C)c4ccc(F)cn4)ncc3Cl)n[nH]2)ccc1C=O | enzyme activity | inhibitor | – | 0.2 µM | inhibition | 24.2%
C=CC(=O)N1CCC[C@@H](n2nc(-c3ccc(Oc4ccccc4)cc3)c3c(N)ncnc32)C1 | enzyme activity | inhibitor | – | 1 µM | inhibition | 76%
CC(C)S(=O)(=O)c1ccc2nccc(Nc3ccc4sc(C5CCCC5)nc4c3)c2c1 | enzyme activity | inhibitor | – | 1 µM | activity vs control | 82%
CO[C@@H]1[C@H](N(C)C(=O)c2ccccc2)C[C@H]2O[C@]1(C)n1c3ccccc3c3c4c(c5c6ccccc6n2c5c31)C(=O)NC4 | enzyme activity | inhibitor | – | 1 µM | inhibition | 12%
C1=C/COCc2cc(ccc2OCCN2CCCC2)Nc2nccc(n2)-c2cccc(c2)COC/1 | binding | – | – | 0.1 µM | remaining binding | 82%
